From PubChem BioAssay
Apaf-1 act: activators of human Apaf-1 apoptosome, primary screen, biochemical, DEVD-Rh110 fluorescence, uHTS; Apaf-1 apoptosome caspase-3 activation; active compounds read low; activity change, negative = activation, % at 20 µM; 0.31% of 330,000 active;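 active = activity change at or below -40% at 20 µM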
Target sequence (O14727 whole entry, looked up): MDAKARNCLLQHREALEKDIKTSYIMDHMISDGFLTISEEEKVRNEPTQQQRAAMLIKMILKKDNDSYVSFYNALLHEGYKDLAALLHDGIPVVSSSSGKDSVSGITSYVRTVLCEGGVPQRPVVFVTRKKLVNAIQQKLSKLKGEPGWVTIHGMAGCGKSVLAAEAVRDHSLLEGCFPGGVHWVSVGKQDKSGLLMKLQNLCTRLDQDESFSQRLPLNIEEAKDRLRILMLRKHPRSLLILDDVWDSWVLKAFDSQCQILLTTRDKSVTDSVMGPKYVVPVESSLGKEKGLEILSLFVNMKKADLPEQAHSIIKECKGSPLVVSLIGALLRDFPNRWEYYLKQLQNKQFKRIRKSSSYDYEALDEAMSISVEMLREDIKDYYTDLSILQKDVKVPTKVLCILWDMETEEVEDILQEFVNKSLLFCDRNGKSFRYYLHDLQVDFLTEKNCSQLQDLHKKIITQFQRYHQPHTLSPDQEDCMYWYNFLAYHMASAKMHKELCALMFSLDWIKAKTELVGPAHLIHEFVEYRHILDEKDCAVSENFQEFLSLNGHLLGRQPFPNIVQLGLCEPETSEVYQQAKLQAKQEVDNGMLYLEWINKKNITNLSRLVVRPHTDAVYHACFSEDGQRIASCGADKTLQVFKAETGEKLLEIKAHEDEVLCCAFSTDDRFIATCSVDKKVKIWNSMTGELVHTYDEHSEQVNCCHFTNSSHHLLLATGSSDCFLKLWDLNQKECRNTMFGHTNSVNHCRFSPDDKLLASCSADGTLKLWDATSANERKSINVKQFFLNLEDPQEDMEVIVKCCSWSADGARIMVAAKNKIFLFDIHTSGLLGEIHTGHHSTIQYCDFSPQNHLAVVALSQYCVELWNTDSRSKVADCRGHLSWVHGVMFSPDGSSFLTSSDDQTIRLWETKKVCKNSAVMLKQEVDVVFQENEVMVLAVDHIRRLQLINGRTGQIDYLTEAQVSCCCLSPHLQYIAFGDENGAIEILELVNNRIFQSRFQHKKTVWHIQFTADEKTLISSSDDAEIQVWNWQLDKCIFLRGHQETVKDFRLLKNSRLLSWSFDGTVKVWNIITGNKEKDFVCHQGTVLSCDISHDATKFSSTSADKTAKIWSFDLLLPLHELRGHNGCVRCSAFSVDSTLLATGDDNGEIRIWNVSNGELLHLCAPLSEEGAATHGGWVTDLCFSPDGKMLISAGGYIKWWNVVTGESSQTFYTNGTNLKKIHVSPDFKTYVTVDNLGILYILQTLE
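Schedule: 30 min preincubation, 50 min reaction, room temperature / System: biochemical Apaf-1 apoptosome reconstitution / Medium: 20 mM HEPES pH 7.5 with CHAPS, BSA / Evaluation: Caspase-3 cleavage activity downstream of Apaf-1 activation / Detection: Caspase-3-released Rh110 fluorescence, 540 nm emission, 480 nm excitation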
Rh110 interf act: Rh110 fluorescence interference by putative Apaf-1 activators, confirmation, artefact control for Apaf-1 activator project, biochemical, 20 µM; shares compounds with Apaf-1 act; quenched caspase reaction, Ex480/Em540; fluorescence interference (activity change), % at 20 µM, hits read low; 980 tested, under 10 active; AID 504616, 2011;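 active = mean activity change at or below -40% when tested at 20 µM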
Apaf-1 act conf2: Apaf-1 activators, single-dose retest, confirmation, biochemical, fluorescence, DEVD-Rh110, 20 µM; shares compounds with Apaf-1 act; reconstituted apoptosome caspase-3 activity; active compounds read low; activity change, negative = activation, % at 20 µM; 5% of 980 active;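 active = mean activity change at or below -40%, meaning activation of 40% or more, at 20 µM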
Fluor interf act: fluorescence interference of Apaf-1 activator hits, dose response, artefact control for Apaf-1 activator project; shares compounds with Apaf-1 act; fluorescence interference counterscreen, Apaf-1 activator assay; EC50, µM; 55 tested, under 10 active; AID 588592, 2011; call rule not given here
* = called active by the depositor; / = no result given. A selection follows.

SMILES	Apaf-1 act	Rh110 interf act	Apaf-1 act conf2	others
COc1ccc(/C=N/NC(=O)CCn2cnc(-c3ccccc3)c2-c2ccccc2)cc1	54	/	/
COc1ccc(C(=O)Nc2ccc3c(c2)C(=O)c2ccccc2C3=O)cc1OC	-507*	5	6	Fluor interf act=>100
CC[C@H](C)[C@@H](C(=O)NCCCCCCCCCCC(=O)N1CCN(C(=O)OC(C)(C)C)CC1)n1cc(CCCCN=C(NC(=O)OC(C)(C)C)NC(=O)OC(C)(C)C)nn1	56	/	/
CCOC(=O)c1cnc2ccc(C)cc2c1Nc1ccc(N2CCOCC2)cc1	41	/	/
Cc1cccc(CN2C(=O)c3ccccc3Sc3ccc(C(=O)O)cc32)c1	-53*	10	13
c1ccc2c(-c3ccc(OCCN4CCCCC4)cc3)c(-c3ccsc3)sc2c1	59	/	/
O=C(COC(=O)c1cc(S(=O)(=O)N2CCc3ccccc3C2)ccc1Cl)NCc1ccco1	43	/	/
CCCN1C(=O)/C(=C/c2cc(C)n(C)c2C)SC1=Nc1ccc(OC)cc1	41	/	/
COc1cc(/C=C2\C(=O)N(c3ccc(S(N)(=O)=O)cc3)N=C2C)ccc1OC(=O)c1ccco1	91	/	/
Cc1ccc(C)n1-c1nnc(N2CCC(C(=O)NCCCN3CC(C)CC(C)C3)CC2)s1 (stereo not given)	-402*	6	14
CCCCCCCc1ccc(C2NC(=S)NC3=C2C(=O)c2ccccc23)cc1 (stereo not given)	44	/	/
CCCc1cc(C(=O)Nc2sc(C(C)=O)c(C)c2C(=O)OCC)no1	-192*	-7	8
C#CCOCCOCCOCCNc1nc(N2CCN(C(=O)[C@H](CCCCN)n3cc([C@@H](N)C(C)CC)nn3)CC2)nc(N2CCN(C(=O)[C@H](Cc3cc4ccccc4[nH]3)n3cc([C@@H](N)C(C)CC)nn3)CC2)n1 (stereo not given in full)	53	/	/
Cc1ccccc1NC1=C/C(=N\S(=O)(=O)c2ccc(C(=O)O)cc2)c2ccccc2C1=O	97	/	/
CC(=O)N(/N=C1\Sc2ccccc2C1=O)c1ccc(C)cc1C	43	/	/
CN(C)CCCNC(=O)CC1C[C@H](C(=O)N2CCCCC2)[C@@]2(CCc3ccccc3)c3[nH]c4ccccc4c3CCN2C1=O (stereo not given in full)	46	/	/
Fc1ccc(N2CCN(c3nc(CN4CCOCC4)nc4scc(-c5ccccc5)c34)CC2)cc1	41	/	/
CCCc1ccc2oc(C(=O)NCCc3nc(C(=O)OCC)cs3)c(C)c2c1	41	/	/
COc1cccc(CNc2cccc3cccnc23)c1O	71	/	/
CCOc1ccccc1NC(=O)c1cc(-c2ccccn2)nc2ccccc12	53	/	/
CCn1nc(C(=O)Nc2ccccc2C)c(Cl)c1Cl	-137*	-2	8
O=C(Nc1nc2ccsc2c(=O)s1)c1ccco1	-136*	0	-56*	Fluor interf act=>100
Cc1cc(C)c2nc(N(CCN(C)C)C(=O)c3ccc(S(=O)(=O)N(C)CC4CCCO4)cc3)sc2c1 (stereo not given)	49	/	/
CN1CCN(C2Cc3cc(F)ccc3Sc3ccc(Cl)cc32)CC1 (stereo not given)	-78*	7	7
Cc1cc(C(=O)COc2cccc3cccnc23)c(C)n1C	53	/	/
SMILES	Apaf-1 act	Rh110 interf act	Apaf-1 act conf2	others
C/C(=N\NC(=O)c1ccccc1)c1ccc(NC(=O)c2cccs2)cc1	-143*	-3	10
CC(C)(C)NC(=O)NC(=O)COC(=O)c1nc(-c2ccccc2)n(-c2cccc(C(F)(F)F)c2)n1	-47*	17	13
N#Cc1c(N(CCO)CCO)nc(N)c2c(N)nc3c(c12)CC(=O)N3Cc1cccs1	73	/	/
CCN1C(N(C)CCc2c[nH]c3ccccc23)=N[C@@H](c2cccc(C(F)(F)F)c2)C(C(=O)OC)=C1C	55	/	/
CCOC(=O)C1Nc2ccccc2C2C(O)C(O)CC12 (stereo not given)	66	/	/
Cc1[nH][nH]c(=O)c1C(c1c(C)[nH][nH]c1=O)c1cn(Cc2cccc3ccccc23)c2ccccc12	95	/	/
Cc1ccc(-n2nc(C)c3c2OC(N)=C(C#N)C3c2ccoc2)cc1 (stereo not given)	81	/	/
O=C(NN=c1c(=O)c2ccccc2c1=O)c1ccccc1	96	/	/
C#CCOCCOCCOCCNc1nc(N2CCN(C(=O)C([C@@H](C)O)n3cc([C@@H](N)CCCCN)nn3)CC2)nc(N2CCN(C(=O)[C@H](CCCCN)n3cc([C@@H](N)CC(N)=O)nn3)CC2)n1 (stereo not given in full)	51	/	/
O=C1C(=Cc2ccco2)C(=O)c2ccccc21	44	/	/
CC1CCCCC1NS(=O)(=O)c1ccc(S(=O)(=O)N2CCN(CCC#N)CC2)cc1 (stereo not given)	-65*	1	9
COc1ccccc1N1CCN(Cc2nc(-c3ccc(F)cc3)oc2C)CC1	-236*	5	13
COCCN1C=C2C(=O)C(C)(OC(=O)CCC(=O)OC)C(=O)C(Br)=C2C=C1c1ccc(OC)cc1 (stereo not given)	77	/	/	Fluor interf act=>100
O=C1C2(CCCC13COC(c1ccc(O)cc1)OC3)COC(c1ccc(O)cc1)OC2 (stereo not given)	-127*	4	-60*	Fluor interf act=>100
NC1=NC[C@H](Cc2ccc(O)cc2)N1CCCCC1CCCCC1	53	/	/
COc1cccc(NC(=O)C(Sc2nnc(Nc3ccccc3C)s2)c2ccccc2)c1 (stereo not given)	-276*	16	6
O=C(COC(=O)/C=C/c1ccc(OC(F)F)cc1)NC1CCCCCC1	-64*	7	12
